Paper PMC4674360 (Molecular cancer therapeutics, 2015)
Entries after “also recorded” stand apart in the source; their conditions may differ. Like-named read-outs stand apart in the source and are kept apart here.

Columns and labels:
[1] = 26 (veliparib); ref 48 (E7016); cited from earlier work
PDGF-driven glioma = settings: higher drug delivery into brain in knockout mice; cited from earlier work
GBM22 = settings: cited from earlier work
GL261 tumors = settings: cited from earlier work
GBM12 flank xenografts = assay: GBM12 flank xenograft tumor regrowth delay; type: in vivo, mice; settings: TMZ 50 mg/kg days 1-5, rucaparib 1 mg/kg days 1-5, three 28 day cycles, placebo 32 days
[2] = test system: GBM12 orthotopic xenografts; assay: GBM12 orthotopic xenograft survival; type: in vivo, mice; settings: TMZ 50 mg/kg, rucaparib 1 mg/kg days 1-5 every 28 days × 3 cycles, placebo 16 days, p = 0.88
[3] = Steady-state brain distribution in wild-type and Mdr1a/b-/-Bcrp1-/- mice; type: in vivo, FVB mice
Method in brief: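 FVB wild-type and Mdr1a/b-/-Bcrp1-/- mice received the test compound for 48 h by intraperitoneal osmotic minipump at 5 µg/hr (pump stock 5 mg/mL in DMSO). Plasma and whole brain were flash-frozen. Brain was homogenised in 5% BSA, samples spiked with dasatinib internal standard and extracted in ethyl acetate, then assayed by positive-mode LC-MS/MS. Brain-to-plasma ratio reported as mean ± SD, n=4.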

PARP = PARP enzymatic activity in tissue homogenates after a single dose; type: in vivo, mice
[4] = biological target: T1, murine Breast Cancer Resistance Protein (BCRP1) (Mus musculus, UniProt Q7TMS5); assay: In vitro intracellular accumulation in BCRP1-overexpressing MDCKII cells; type: in vitro ADME; settings: rucaparib 2 −M, prazosin 0.39 nM, 60 minutes at 37°C, mean ± SD, n = 5-6
T1 sequence (Q7TMS5 1-657): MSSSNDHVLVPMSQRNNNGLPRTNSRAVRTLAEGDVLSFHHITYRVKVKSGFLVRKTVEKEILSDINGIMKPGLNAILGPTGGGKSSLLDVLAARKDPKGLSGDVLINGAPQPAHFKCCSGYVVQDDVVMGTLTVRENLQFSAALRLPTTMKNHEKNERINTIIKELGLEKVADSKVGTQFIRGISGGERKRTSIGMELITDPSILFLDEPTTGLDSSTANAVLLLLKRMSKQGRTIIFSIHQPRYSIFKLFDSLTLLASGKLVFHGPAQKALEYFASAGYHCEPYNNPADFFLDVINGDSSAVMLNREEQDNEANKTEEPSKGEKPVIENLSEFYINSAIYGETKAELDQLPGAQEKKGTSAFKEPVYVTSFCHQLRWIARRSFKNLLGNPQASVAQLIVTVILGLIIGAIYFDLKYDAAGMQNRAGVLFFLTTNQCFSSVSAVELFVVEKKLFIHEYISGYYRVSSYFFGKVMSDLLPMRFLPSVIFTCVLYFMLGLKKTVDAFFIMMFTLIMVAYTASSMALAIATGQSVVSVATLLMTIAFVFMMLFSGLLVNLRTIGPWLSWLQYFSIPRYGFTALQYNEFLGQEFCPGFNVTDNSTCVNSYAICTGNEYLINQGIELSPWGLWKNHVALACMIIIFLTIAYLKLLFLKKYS
Method in brief: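 MDCKII cells (vector control or murine Bcrp1-transfected) were seeded at 2 x 10^5/well and grown to 80% confluence. After washing in serum-free buffer, cells were preincubated 30 min ± 0.2 µM Ko143. They were then exposed to 2 µM test compound or 0.39 nM prazosin (substrate control) for 60 min at 37°C. Uptake was stopped with cold PBS and cells lysed in 1% Triton X-100. Intracellular drug was measured by LC-MS/MS and normalised to BCA protein; mean ± SD, n = 5-6.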

[5] = Tolerability of chronic rucaparib with TMZ; type: in vivo, mice; settings: IP, with 50 mg/kg PO TMZ
[6] = test system: GBM14, GBM43, GBM59 intracranial xenografts; assay: Other orthotopic primary GBM xenograft lines, survival; type: in vivo, mice; settings: three other primary GBM xenograft lines
Method in brief: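 Patient-derived GBM lines were kept by serial passage in mice and implanted intracranially. Mice with established tumours were randomised, 10 per group, to four arms: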

[7] = type: in vivo, mice; settings: for half-life: mouse, 1 mg/kg
Method in brief: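 Mice with orthotopic GBM12 xenografts got a single 1 mg/kg intraperitoneal dose. Plasma, liver and brain (tumour-injected and contralateral hemispheres) were collected and flash-frozen at 0, 60, 120, 360 and 1440 min after dosing. Drug levels were measured by LC-MS; values are the mean of 2 or 3 mice per time point.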

[8] = MALDI mass spectrometric imaging of drug distribution; type: in vivo, mice; settings: thirty minutes after single 10 mg/kg IP dose
Method in brief: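 Tumour-bearing mice got one 10 mg/kg IP dose and were euthanised 30 min later. Brain, liver and tumour were snap-frozen; 12 µm cryosections went onto ITO slides, with sister sections for H&E. DHB matrix was sprayed on (160 mg/mL in methanol/0.2% TFA 70:30). Imaging used a 12 T FT-ICR MS, positive ion mode, m/z 100-2500, 250 shots per spot, 80 µm pixels (brain, liver) and 100 µm (flank tumour).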

[9] = 60 minutes, single 1 mg/kg dose

C[C@]1(c2nc3c(C(N)=O)cccc3[nH]2)CCCN1 [veliparib]
blood brain barrier penetration [1]: significantly penetrate the blood brain barrier

O=c1[nH]nc2c3c(cccc13)Oc1ccc(CN3CCC(O)CC3)cc1-2 [E7016]
blood brain barrier penetration [1]: significantly penetrate the blood brain barrier

Cc1nc(Nc2ncc(C(=O)Nc3c(C)cccc3Cl)s2)cc(N2CCN(CCO)CC2)n1 [dasatinib]
survival of tumor-bearing Mdr1a/b-/-Bcrp1-/- knockout mice compared to wild-type mice (PDGF-driven glioma): significant improvement in survival

C=CCn1c(=O)c2cnc(Nc3ccc(N4CCN(C)CC4)cc3)nc2n1-c1cccc(C(C)(C)O)n1 [MK-1775]
sensitizing effect combined with temozolomide, flank models (GBM22; flank models): significant sensitizing effects
sensitizing effect combined with temozolomide, GBM22 (GBM22; orthotopic GBM22 (contrasted with flank)): no sensitizing effect

Cc1ccc2c(=O)c3cccc(CC(=O)O)c3oc2c1C [DMXAA, 5,6-dimethylxanthenone-4-acetic acid]
effect on survival with intracranial GL261 tumors (GL261 tumors; intracranial): no survival extension
effect on subcutaneous GL261 tumors (GL261 tumors; subcutaneous): significantly delayed tumor growth

Cn1nnc2c(C(N)=O)ncn2c1=O [TMZ, temozolomide]
Median time for tumor to exceed a 1000 mm^3 size endpoint (GBM12 flank xenografts): 86 days
median survival [2]: 68 days

CNCc1ccc(-c2[nH]c3cc(F)cc4c3c2CCNC4=O)cc1 [rucaparib]
Kp at 48 h ([3]; FVB, mouse, brain, ip, 5 µg/hr, brain to plasma ratio at steady state, Mdr1a/1b-/-;Bcrp1-/- (TKO) mice, 48-hour intraperitoneal infusion at 5 −g/hr, mean ± SD, n=4): 1.61 ± 0.25
increase in the brain-to-plasma ratio in knockout versus wild-type mice ([3]; Mdr1a/b-/-Bcrp1-/- knockout mice): ~20 fold
PARP activity in normal brain (contralateral hemisphere) (PARP; by 360 minutes after injection): recovered to baseline
PARP activity in liver (PARP; reduced for several hours after single 1 mg/kg dose): 5 % of baseline
PARP activity in tumor-injected hemisphere (PARP; remained suppressed at this level for 24 hours, single 1 mg/kg dose): 50 % of baseline
intracellular accumulation in BCRP1-overexpressing cells [4]: 14.5±5.2 % of control
highest dose tolerated for chronic administration [5]: 1 mg/kg
potentiation of TMZ by rucaparib [6]: did not potentiate TMZ
concentration in contralateral brain hemisphere [7, 9]: 0.08 −M
concentration in liver [7, 9]: 11.05 −M
concentration in tumor-injected hemisphere [7, 9]: 0.35 −M
concentration in tumor-injected hemisphere ([7]; 6 hours, single 1 mg/kg dose): 0.23 −M
levels in normal brain ([7]; by 360 minutes after injection, single 1 mg/kg dose): undetectable
half-life ([7]; plasma, ip): 1.5 h
half-life ([7]; tumor-injected brain hemisphere, intraperitoneal): 13 h
maximum plasma concentration relative to Cmax in humans (times lower) ([7]; single 1 mg/kg dose in mice versus human Cmax of ref 12): about four-five
rucaparib distribution in flank tumors by MALDI-MSI ([8]; GBM12 flank, n=2): homogeneous and high-level accumulation
rucaparib distribution in orthotopic tumors by MALDI-MSI ([8]; GBM12 orthotopic, n=3): no appreciable rucaparib signal
rucaparib distribution in normal brain by MALDI-MSI ([8]; adjacent normal brain, 10 mg/kg): no appreciable rucaparib signal; also recorded: below the limit of detection

COc1cc2nc(N3CCN(C(=O)c4ccco4)CC3)nc(N)c2cc1OC [prazosin]
intracellular accumulation in BCRP1-overexpressing cells [4]: 16.8±1.4 % of control
